The source of these data is ChEMBL document CHEMBL3124924, “Bifunctional ethyl 2-amino-4-methylthiazole-5-carboxylate derivatives: synthesis and in vitro biological evaluation as antimicrobial and anticancer agents” (2014).

Converted amounts (≈) assume the structure as drawn. The source made the active and inactive calls. Where only a bound is given, the exact number is not on record here.

Usually MBC stands for the smallest concentration meeting the test's criterion for killing. Read a low MBC as more potent killing. One may read the MIC as the smallest concentration in the dilution series that meets the test's criterion for growth inhibition.

Assay [1] deals with Pseudomonas aeruginosa. Kind of assay: Antibacterial activity against Pseudomonas aeruginosa ATCC 27853 assessed as growth inhibition at 1 mg/mL after 24 hrs by agar-cup diffusion method. Conditions: ATCC 27853, 24 h, read-out: DIZ. It is filed as functional. In a few lines:
(§1)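 Agar-cup diffusion: 1 mL of 6 h broth culture seeded per 100 mL molten sterile agar at 45 °C and poured into plates. 8 mm cups cut, each filled with 0.1 mL of 1 mg/mL test solution. Incubated 37 °C for 24 h, 48 h for C. albicans. DMSO control per organism. Inhibition zone diameter in mm, mean of three measurements.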

The test system of assay [2] is Aspergillus niger. Briefly: Antifungal activity against Aspergillus niger assessed as growth inhibition at 1 mg/mL after 24 hrs by agar-cup diffusion method. It is filed as functional, organism-based. The method, boiled down: as §1
Assay [3] concerns Bacillus spizizenii. Kind of assay: Bactericidal activity against Bacillus subtilis ATCC 6633 after 18 hrs. It is filed as functional. Conditions: ATCC 6633, 18 h. The method, boiled down: (§2)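 Continuation of the broth-dilution MIC test. A loopful from each tube without visible growth spread on a quarter of a Mueller-Hinton agar plate and incubated 18 h. Lowest concentration giving no growth on subculture taken as the MBC.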

For assay [4], the system named is Staphylococcus aureus. Kind of assay: Bactericidal activity against Staphylococcus aureus ATCC 6538 after 18 hrs. It is filed as functional. As to conditions: ATCC 6538, 18 h. In a few lines: as §2
Assay [5] concerns Escherichia coli. Briefly: Antibacterial activity against Escherichia coli ATCC 25922 assessed as growth inhibition after 48 hrs by two-fold serial dilution assay. The format is functional. In a few lines: (§3)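 Twofold serial broth dilution run on compounds giving inhibition zones of 13 mm or more. Organisms pre-grown in suitable broth at 37 °C, 24 h for bacteria and 48 h for fungi. Dilution series 200, 100, 50, 25, 12.5, 6.25. Each 5 mL tube inoculated with 0.1 mL and incubated 37 °C for 48 h. Tubes scored for presence or absence of growth.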

For assay [6], the system named is Candida albicans. Kind of assay: Antifungal activity against Candida albicans ATCC 10231 assessed as growth inhibition at 1 mg/mL after 48 hrs by agar-cup diffusion method. It is filed as functional. Conditions: ATCC 10231, 48 h, read-out: DIZ. The method, boiled down: as §1
Assay [7] deals with Staphylococcus aureus. Kind of assay: Antibacterial activity against Staphylococcus aureus ATCC 6538 assessed as growth inhibition after 48 hrs by two-fold serial dilution assay. It is filed as functional. In a few lines: as §3
Assay [8] has as its system Bacillus spizizenii. Briefly: Antibacterial activity against Bacillus subtilis ATCC 6633 assessed as growth inhibition at 1 mg/mL after 24 hrs by agar-cup diffusion method. The format is functional. As to conditions: ATCC 6633, 24 h, read-out: DIZ. The method, boiled down:
as §1

Assay [9] concerns Escherichia coli. Briefly: Bactericidal activity against Escherichia coli ATCC 25922 after 18 hrs. It is filed as functional. As to conditions: ATCC 25922, 18 h. In a few lines: as §2
In assay [10] the test system is Escherichia coli. Briefly: Antibacterial activity against Escherichia coli ATCC 25922 assessed as growth inhibition at 1 mg/mL after 24 hrs by agar-cup diffusion method. The format is functional. As to conditions: ATCC 25922, 24 h, read-out: DIZ. In a few lines: as §1
Assay [11] deals with Bacillus spizizenii. Kind of assay: Antibacterial activity against Bacillus subtilis ATCC 6633 assessed as growth inhibition after 48 hrs by two-fold serial dilution assay. It is filed as functional. The method, boiled down:
as §3

The test system of assay [12] is Staphylococcus aureus. Kind of assay: Antibacterial activity against Staphylococcus aureus ATCC 6538 assessed as growth inhibition at 1 mg/mL after 24 hrs by agar-cup diffusion method. The format is functional. Conditions: ATCC 6538, 24 h, read-out: DIZ. The method, boiled down:
as §1

In assay [13] the test system is Pseudomonas aeruginosa. Kind of assay: Antibacterial activity against Pseudomonas aeruginosa ATCC 27853 assessed as growth inhibition after 48 hrs by two-fold serial dilution assay. The format is functional. In a few lines:
as §3

Assay [14] has as its system Pseudomonas aeruginosa. Briefly: Bactericidal activity against Pseudomonas aeruginosa ATCC 27853 after 18 hrs. It is filed as functional. As to conditions: ATCC 27853, 18 h. The method, boiled down:
as §2

Assay [15] concerns Candida albicans. Kind of assay: Antifungal activity against Candida albicans ATCC 10231 assessed as growth inhibition after 48 hrs by two-fold serial dilution assay. It is filed as functional. As to conditions: ATCC 10231, 48 h. In a few lines:
as §3

As for `CCOC(=O)c1sc(/N=C/c2cccs2)nc1C`, the zone of inhibition at 1000 µg/mL in [1], in assay [6], in assay [8], in assay [10] and in assay [12] was greater than 13 mm in each case. Moreover, the “growth inhibition (GI)” value in [2] is “inactive”. Moreover, the MBC was determined as 200 µg/mL (≈ 713 µM) in [3], 200 µg/mL (≈ 713 µM) in assay [4] and 100 µg/mL (≈ 357 µM) in assay [9]. Also, the minimal inhibitory concentration (MIC) in [5] (ATCC 25922, 48 h) worked out at 50 µg/mL (≈ 178 µM); in assay [7] (ATCC 6538, 48 h) it was 100 µg/mL (≈ 357 µM); in assay [11] (ATCC 6633, 48 h), 100 µg/mL (≈ 357 µM).

For GENTAMICIN, the MIC in assay [13] was 12.5 µg/mL; in [5], 3.12 µg/mL; in assay [7] it was 3.12 µg/mL; in [11], 12.5 µg/mL.

As to `CCOC(=O)c1sc(/N=C/c2ccco2)nc1C`, the zone of inhibition at 1000 µg/mL in assay [1], in assay [6], in assay [8], in assay [10] and in [12] was greater than 13 mm throughout. For the same compound, the “growth inhibition (GI)” value in assay [2] is “inactive”. The figures for the MBC in [3], in assay [4] and in [9] were 200 µg/mL (≈ 757 µM), 100 µg/mL (≈ 378 µM) and 50 µg/mL (≈ 189 µM), respectively. The MIC was found to be 25 µg/mL (≈ 94.6 µM) in assay [5] (ATCC 25922, 48 h); 50 µg/mL (≈ 189 µM) in [7] (ATCC 6538, 48 h); 100 µg/mL (≈ 378 µM) in assay [11] (ATCC 6633, 48 h).

`CC1(C)S[C@@H]2[C@H](NC(=O)[C@H](N)c3ccccc3)C(=O)N2[C@H]1C(=O)O.O.O.O` [AMPICILLIN TRIHYDRATE]: the minimum inhibitory concentration (MIC) came out at 12.5 µg/mL in [13] (ATCC 27853, 48 h); 6.25 µg/mL in [5] (ATCC 25922, 48 h); 6.25 µg/mL in assay [7] (ATCC 6538, 48 h); 12.5 µg/mL in assay [11] (ATCC 6633, 48 h).

For `Cc1nc(NC(=S)NC2CCCCC2)sc1C(=O)NN`, the zone of inhibition at 1000 µg/mL in assay [1], in assay [6], in [8], in assay [10] and in assay [12] was greater than 13 mm throughout. Moreover, the “growth inhibition (GI)” value in assay [2] is “inactive”. In addition, the minimal bactericidal concentration (MBC) was found to be 100 µg/mL (≈ 319 µM) in assay [3], 100 µg/mL (≈ 319 µM) in assay [4], 200 µg/mL (≈ 638 µM) in assay [14] and 100 µg/mL (≈ 319 µM) in assay [9]. For the same compound, the minimum inhibitory concentration (MIC) was determined as 100 µg/mL (≈ 319 µM) in [13] (ATCC 27853, 48 h); 50 µg/mL (≈ 160 µM) in [5] (ATCC 25922, 48 h); 100 µg/mL (≈ 319 µM) in [7] (ATCC 6538, 48 h); 100 µg/mL (≈ 319 µM) in assay [11] (ATCC 6633, 48 h).

With `CCOC(=O)c1sc(NC(=S)NC2CCCCC2)nc1C`, the zone of inhibition at 1000 µg/mL in assay [1], in assay [6], in assay [8], in [10] and in assay [12] was greater than 13 mm in each case. Also, the “growth inhibition (GI)” value in assay [2] was “inactive”. The MBC in assay [3] worked out at 200 µg/mL (≈ 611 µM); in [4], 100 µg/mL (≈ 305 µM); in assay [9] it was 100 µg/mL (≈ 305 µM). Further, the MIC in [5] (ATCC 25922, 48 h) worked out at 50 µg/mL (≈ 153 µM); in assay [7] (ATCC 6538, 48 h) it was 50 µg/mL (≈ 153 µM); in assay [11] (ATCC 6633, 48 h), 100 µg/mL (≈ 305 µM).

Regarding `C[C@@H]1[C@H](O)[C@@H](C)/C=C/C=C/C=C/C=C/C=C/C=C/C=C/[C@H](O[C@@H]2O[C@H](C)[C@@H](O)[C@H](N)[C@@H]2O)C[C@@H]2O[C@](O)(C[C@@H](O)C[C@@H](O)[C@H](O)CC[C@@H](O)C[C@@H](O)CC(=O)O[C@H]1C)C[C@H](O)[C@H]2C(=O)O` [AMPHOTERICIN B], in [15], the MIC amounted to 1.56 µg/mL (≈ 1.69 µM).

Consider `CCOC(=O)c1sc(NC(=S)Nc2ccc(C)cc2)nc1C`, for which the zone of inhibition at 1000 µg/mL in assay [1], in [6], in assay [8], in assay [10] and in [12] was greater than 13 mm each time. In addition, the “growth inhibition (GI)” value in assay [2] is “inactive”. Further, the MBC in [3] was 100 µg/mL (≈ 298 µM); in [4], 50 µg/mL (≈ 149 µM); in [14], 200 µg/mL (≈ 596 µM); in assay [9] it was 100 µg/mL (≈ 298 µM). Also, the MIC in assay [13] (ATCC 27853, 48 h) worked out at 100 µg/mL (≈ 298 µM); in assay [5] (ATCC 25922, 48 h) it was 50 µg/mL (≈ 149 µM); in [7] (ATCC 6538, 48 h) it was 50 µg/mL (≈ 149 µM); in [11] (ATCC 6633, 48 h), 100 µg/mL (≈ 298 µM).

Regarding `Clc1ccccc1C(c1ccccc1)(c1ccccc1)n1ccnc1` [CLOTRIMAZOLE], the MIC in assay [15] is 6.25 µg/mL (≈ 18.1 µM).

Consider `Cc1nc(NC(=S)Nc2ccccc2)sc1C(=O)NN`, for which the zone of inhibition at 1000 µg/mL in assay [1], in [6], in assay [8], in [10] and in assay [12] was greater than 13 mm in each case. In addition, the “growth inhibition (GI)” value in [2] is “inactive”. Further, the MBC in assay [3] came to 200 µg/mL (≈ 651 µM); in [4], 100 µg/mL (≈ 325 µM); in [9], 100 µg/mL (≈ 325 µM). Also, the MIC in assay [5] (ATCC 25922, 48 h) worked out at 100 µg/mL (≈ 325 µM); in [7] (ATCC 6538, 48 h), 50 µg/mL (≈ 163 µM); in [11] (ATCC 6633, 48 h), 100 µg/mL (≈ 325 µM).

Take `CCOC(=O)c1sc(NC=O)nc1C`: the zone of inhibition at 1000 µg/mL in assay [1], in assay [6], in assay [8], in assay [10] and in assay [12] was greater than 13 mm throughout. For the same compound, the “growth inhibition (GI)” value in assay [2] was “inactive”. Besides, the minimal bactericidal concentration (MBC) in assay [3] and in [4] was 200 µg/mL (≈ 934 µM) in each case. Besides, the MIC amounted to 100 µg/mL (≈ 467 µM) in assay [7] (ATCC 6538, 48 h) and 100 µg/mL (≈ 467 µM) in assay [11] (ATCC 6633, 48 h).
